M1 agonist: M1 muscarinic receptor agonists, primary screen, CHO-M1 cells, Fluo-4 calcium, agonist mode; Muscarinic acetylcholine receptor M1; Fluo-4 calcium fluorescence; stronger effect = higher value; B-score at 10 µM; 64,000 compounds, 3% hits; AID 626, 2007;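 active means fluorescence rise, raw or as B-score row- and column-corrected plate score, outside the 99.7% band of its plate's samples, either direction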
mHtt clearance: clearance of mutant huntingtin inclusions, primary screen, imaging, HeLa Exon1htt(103Q)mCFP, confocal imaging; inhibition, % at 1.5 µM; 47,000 compounds, 0.42% hits; aggregate imaging; zero = plate's median compound well; AID 853, 2007;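 active means inhibition of aggregate fluorescence above about 70%, also judged a hit by eye on the cell image, limit read from the data, passing the limit was not always enough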;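 further: cells exposed to compound for three days before fixation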
M1 antagonist: antagonists of rat M1 muscarinic receptor. B-score at 10 µM. 64,000 compounds, 3.4% hits. CHO-M1 cells, Fluo-4 calcium, ACh EC80 antagonist mode; stronger effect = lower value. AID 628, 2007;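 active means calcium fluorescence response, raw or row-and-column corrected B-score, differing from the plate sample mean either way at a set confidence level, mostly lower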
Target sequence (P08482 whole entry, looked up): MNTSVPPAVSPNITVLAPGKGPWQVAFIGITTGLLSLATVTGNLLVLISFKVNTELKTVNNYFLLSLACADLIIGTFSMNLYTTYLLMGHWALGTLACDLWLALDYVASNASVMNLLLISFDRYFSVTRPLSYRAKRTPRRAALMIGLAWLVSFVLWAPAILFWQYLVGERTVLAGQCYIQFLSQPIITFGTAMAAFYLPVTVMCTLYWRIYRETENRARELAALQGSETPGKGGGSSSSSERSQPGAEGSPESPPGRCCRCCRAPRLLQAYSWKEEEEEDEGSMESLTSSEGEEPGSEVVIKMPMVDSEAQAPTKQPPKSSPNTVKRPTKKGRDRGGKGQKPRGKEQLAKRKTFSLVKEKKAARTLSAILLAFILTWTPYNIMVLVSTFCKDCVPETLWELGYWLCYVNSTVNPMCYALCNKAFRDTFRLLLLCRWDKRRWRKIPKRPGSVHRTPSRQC
D1 mod: D1 CRE-luciferase signal change, two-sided – cell-based, HEK293 D1, dopamine EC30, D1 allosteric modulator project, primary screen | dopamine EC30 potentiation; actives deviate in either direction | B-score at 10 µM | 58,000 compounds, 5.9% hits;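 active means luminescence count or its row- and column-corrected plate score outside the 99.7% band of the plate's sample wells, on either side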
AP ELISA ortho: alternative complement pathway inhibitors, primary screen, biochemical, ELISA, human serum, orthogonally pooled compounds. inhibition, % at 5 µM. LPS-coated ELISA, C3 deposition; tested in compound mixtures. 62,000 compounds, 0.08% hits;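 active means inhibition above 30% in each of the two pooled mixtures holding the compound, so the lower value exceeds 30%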;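 further: 0% = serum in Mg-EGTA without compound and 100% = EDTA serum blank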
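Assay system: human serum alternative complement pathway, C3 deposition on LPS-coated wells; Dosing: 5 µM per compound in ten-compound mixtures; Detection: Anti-C3 ELISA, OD 450 nm; Buffer or medium: Mg2+-EGTA GVB++ buffer containing human serum at 1:15 dilution; Timing: 1 h at 37 °C; Replication: two different pools per compound.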
D1 mod confirm: D1 receptor positive allosteric modulators, retest, confirmation, cell-based, HEK293 D1, CRE-luciferase, duplicate. shares compounds with D1 mod. dopamine EC30 potentiation; stronger effect = higher value. luminescence at 10 µM. 2,200 compounds, 88% hits;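 active means luminescence in either of two replicates above the same-plate mean plus 3 SD of the low-dose dopamine control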
D1 no dopamine: D1 receptor agonism without dopamine, confirmation, mechanism study for D1 allosteric modulator project, cell-based, HEK293 D1, CRE-luciferase, secondary assay 1. shares compounds with D1 mod. luminescence, no dopamine; stronger effect = higher value. luminescence at 10 µM. 1,900 compounds, 0.8% hits. AID 646, 2007; in the data active means luminescence above about 3900
Isoprot counter: alters isoproterenol CRE-luciferase response in HEK293 cells; HEK293 D1 CRE-luciferase, isoproterenol EC30 counter-screen; 2,200 compounds, 63% hits; AID 647; calls only at 10 µM; shares compounds with D1 mod;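 active means luminescence in either replicate above plate mean of wells with a partly effective reference agonist dose plus 3 SD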;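 further: isoproterenol raises cAMP through native beta-adrenoceptor Gs so signal bypasses D1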
* hit, by the source's call; i = inactive; ? = inconclusive; . = no result given; + = active, no number. A selection: hits, their analogues and other compounds. The true share with any hit is near 9%.

SMILES | M1 agonist | mHtt clearance | M1 antagonist | D1 mod | AP ELISA ortho | D1 mod confirm | D1 no dopamine | Isoprot counter
CCC(c1nnnn1Cc1ccc(F)cc1)N(CCCO)Cc1cc2cc3c(cc2[nH]c1=O)OCO3 (centres undefined) | 0.14 | . | -0.47 | 5.5* | 1 | 4672 | 1368 | i
CCc1c(C)sc(NC(=O)c2cc(-c3cc(OC)ccc3OC)on2)c1C#N | 0.0081 | . | 1.2 | 0.74 | 5 | . | . | .
COc1ccc(NC(=O)c2ccc(NS(=O)(=O)c3c(C)noc3C)cc2)cc1OC | 0.027 | . | -0.31 | 8.8* | 9 | 5712* | 1524 | i
FC(F)Sc1nnc(-c2cccs2)n1-c1ccccc1 | -0.11 | -55 | 0.096 | 6.9* | 8 | 13848* | 1504 | +
COc1nc(N2CCOCC2)nc(-n2cccc2)n1 | -0.33 | 26 | 0.56 | 17* | 5 | 12956* | 1432 | +
O=c1c(/C=N/O)c(Nc2ccccc2)nc2ccccn12 | -0.12 | -16 | -0.19 | 4.2* | 11 | 9580* | 1768 | +
COc1ccccc1N1CCN(C/C(O)=C(\C#N)c2nc(-c3ccccc3)cs2)CC1 | 0.0038 | . | 0.044 | -0.35 | -8 | . | . | .
O=C1CS/C(=N\C(=O)N2c3ccccc3Sc3ccccc32)N1 | 0.016 | . | -0.076 | -2.1 | 11 | . | . | .
COC(=O)C(C)Sc1nnc2n(-c3cccc(C)c3)c(=O)c3c4c(sc3n12)CCCC4 (centres undefined) | -1.2 | . | -0.34 | 9.3* | -21 | 16844* | 1688 | +
C=CCn1c(-c2cccs2)nc2nc3ccccc3nc21 | -0.64 | -95 | 0.029 | 0.85 | -7 | . | . | .
CCCSc1nc(C)c(-c2csc(C(C#N)=C3CCCC3)n2)cc1C#N | -0.72 | . | -0.87 | -0.79 | 2 | . | . | .
CCOc1cc2[nH]c(=O)n(Cc3cccc(OC)c3)c(=O)c2cc1OCC | -0.069 | -2 | 0.037 | 17* | -1 | 22168* | 1776 | +
COc1ccc(C2N=C(c3ccccc3)C(C)(C)N2O)cc1OC (centres undefined) | -0.95 | . | 0.22 | -0.1 | -4 | . | . | .
CC(=O)NC1CC2CCCC(C1)N2S(=O)(=O)c1ccccc1 (centres undefined) | . | . | . | 5.5* | 10 | 5928 | 1484 | i
CN(C)CC(C)(C)CNC(=O)C1CCN(Cc2ccccc2O)CC1 | 0.74 | -6 | 0.46 | -1.2 | 18 | . | . | .
O=C(CN1CCN(Cc2ccccc2F)C1=O)NCc1ccco1 | . | -29 | . | . | . | . | . | .
Cc1ccccc1CS(=O)(=O)CCC(=O)NCCCN1CCN(c2ccccc2F)CC1 | 0.16 | -24 | -0.36 | -3.1 | 18 | . | . | .
Cc1ccc(NC(=O)CC2SC3=NCCN3C2=O)cc1 (centres undefined) | 0.023 | -24 | -1.4 | 5.5* | 17 | 6908 | . | i
CCN(CC)C(=O)CSc1nnc([C@H](CCSC)NC(=O)OC(C)(C)C)o1 | -0.57 | 7 | 0.16 | -0.03 | -12 | . | . | .
CCc1ccc2nc(SCC(=O)N(CC)CC)c(C#N)cc2c1 | -0.84 | -8 | 1.1 | 3.1* | 22 | 8128* | 1728 | +
O=C(Nc1nc2ccccc2s1)C1CC(=O)N(c2ccc(F)cc2)C1 (centres undefined) | . | -10 | . | . | . | . | . | .
CCC1(C)Cc2c(c(=O)n(-c3ccccc3)c3ncnc(N)c23)CO1 (centres undefined) | 0.13 | 31 | 0.2 | 5.5* | 9 | 10848* | . | i
S=c1[nH]nc(COc2ccc(Cl)cc2)o1 | -0.038 | . | 0.68 | -0.86 | 14 | . | . | .
Cc1cc(=O)oc2cc(OC(C)C(=O)Nc3nccs3)ccc12 (centres undefined) | -0.78 | -2 | -0.8 | 4.6* | 23 | 12128* | 1736 | +
O=C(COc1ccccc1)Nc1ccc(-c2nnc(-c3ccco3)o2)cc1 | 0.19 | -18 | -0.21 | -0.23 | -2 | . | . | .
SMILES | M1 agonist | mHtt clearance | M1 antagonist | D1 mod | AP ELISA ortho | D1 mod confirm | D1 no dopamine | Isoprot counter
CCSc1nc2c(c(=O)[nH]c(=O)n2C)n1C/C=C(/C)Cl | -0.037 | . | 0.26 | 14* | -29 | 19268* | 1408 | +
Cc1cc(NC(=O)C2CCN(S(=O)(=O)c3cnc[nH]3)CC2)ccc1Br | -0.43 | . | -0.34 | -0.94 | 19 | . | . | .
CC(C)COc1cc(=O)[nH]c(SCC(C)C)n1 | -0.82 | 3 | 1.2 | 18* | 12 | 26448* | 1948 | +
COC(=O)CSc1nc2sc(C)c(C)c2c(=O)n1C | 0.2 | 34 | -0.19 | 6.1* | -9 | 7584* | 848 | +
OC1(c2ccc(F)cc2)CCN(Cc2nnnn2Cc2cccs2)CC1 | -0.25 | 12 | -1.2 | 0.17 | 8 | . | . | .
CCOc1ccc(CCNC(=O)CCN2C(=O)COc3ccccc32)cc1OCC | 0.21 | . | -0.013 | 2.7* | 9 | 9680* | 1836 | +
CCNc1nc(NCC)nc(C(=O)OCCO)n1 | . | 14 | . | . | . | . | . | .
N#CC(C(=O)NCCc1ccccc1)c1nc2ccccc2nc1N1CCOCC1 (centres undefined) | -0.27 | . | -0.52 | 0.25 | -5 | . | . | .
COc1ccc(S(=O)(=O)N2CCC(C(=O)N3CCCCC3)CC2)cc1OC | -0.43 | 6 | -0.74 | 7.6* | 13 | 12168* | 1644 | +
C=C(C)C1Cc2nc(N)nc(C)c2C1 (centres undefined) | -0.87 | -10 | -1.1 | 14* | 4 | 14408* | 1772 | +
Cc1nc(CC(=O)N2CCN(c3cccc(C)c3C)CC2)cs1 | -0.5 | -26 | 0.079 | -0.74 | -10 | . | . | .
C=CCNc1sc(C(=O)C(C)(C)C)c(N)c1C#N | -0.58 | 1 | 0.0065 | 9.3* | -10 | 21312* | 1684 | i
Cn1c(=O)[nH]c(=O)c2c1nc(N1CCCCCC1)n2CCN1CCCCCC1 | 0.56 | . | -1.1 | 0.38 | 6 | . | . | .
CCCN(CCC)c1nc2ccccc2nc1C(C#N)C(=O)OC(C)COC (centres undefined) | 1.1 | . | 0.88 | . | . | . | . | .
CCOC(=O)c1[nH]c(C)c(C(=O)c2cc(F)ccc2F)c1C | 0.19 | ? | -0.36 | 5.7* | -5 | 8492* | 1728 | +
N#Cc1c2n(c3c(=O)n(Cc4ccc(Cl)cc4)cnc13)CCCC2 | -0.61 | . | -0.26 | 2.6* | 5 | 10052* | 1408 | +
CN(C(=O)CSc1nc(N)nn1-c1ccccc1)c1ccccc1 | -0.68 | . | 0.054 | 11* | 11 | 6016 | 1696 | i
CCOC(=O)c1[nH]c(CSc2nnc(-c3ccc(OC)cc3)o2)c(C(=O)OCC)c1C | -0.9 | . | 0.33 | 4.8* | -3 | 13216* | 1404 | +
CCn1c2ccccc2c2nc3ccccc3nc21 | -0.038 | -21 | 0.013 | 5.6* | 15 | 15700* | . | i
